In paper PMC7246176 (Nature chemical biology, 2020):
Read-outs that look alike come from different tables or passages of the source. One block for each molecule: values may come before it.

Tests used:
PATU-8902 cells [1] = experiment: Cell viability, ultra-low adherent 3D-spheroid culture, PATU-8902; assay type: cell-based, human; settings: read-out: PATU-8902 cells 3D spheroid culture IC50
Method in brief: (§1)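 PATU-8988T and PATU-8902 cells were plated at 100 cells/well in 50 μL media, either adherent (2D) or in ultra-low attachment spheroid plates (3D), overnight. Test compound was pin-transferred and cells were incubated 120 h. Viability was read by CellTiter-Glo luminescence after 15 min at room temperature. Data were normalized to DMSO-treated wells per cell line and fitted.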

PANFR0172_T4 = experiment: Patient-derived pancreatic organoid viability, PANFR0172_T4; assay type: cell-based, human; settings: read-out: PANFR0172_T4 3D organoid culture IC50
Method in brief: (§2)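 Patient-derived PDAC organoids were dissociated to single cells and plated at 1000 viable cells/well in complete organoid medium with 10% Matrigel, in ultra-low-attachment 384-well plates. After 24 h, compound was added by digital dispenser, then 7 days incubation. Read-out was CellTiter-Glo 3D luminescence after 1 h shaking at room temperature, normalized to DMSO wells for each culture.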

PANFR0172_T2 = experiment: Patient-derived pancreatic organoid viability, PANFR0172_T2; assay type: cell-based, human; settings: read-out: PANFR0172_T2 3D organoid culture IC50
Method in brief: as §2

PATU-8988T cells [2] = experiment: Cell viability, ultra-low adherent 3D-spheroid culture, PATU-8988T; assay type: cell-based, human; settings: read-out: PATU-8988T cells 3D spheroid culture IC50, 120 h
Method in brief: (§3)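 PATU-8902 or PATU-8988T cells were plated at 100 cells/well and left overnight to adhere (2D plates) or to form spheroids (ultra-low-attachment 3D spheroid plates). Compound was pin-transferred, then 120 h incubation. Viability by CellTiter-Glo luminescence after 15 min at room temperature, normalized to DMSO-treated wells for each cell line.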

PATU-8902 cells [3] = experiment: Cell viability, 2D-adherent monolayer culture, PATU-8902; assay type: cell-based, human; settings: read-out: PATU-8902 cells 2D monolayer culture IC50
Method in brief: as §3

PANFR0029_T2 = experiment: Patient-derived pancreatic organoid viability, PANFR0029_T2; assay type: cell-based, human; settings: read-out: PANFR0029_T2 3D organoid culture IC50
Method in brief: as §2

PATU-8988T cells [4] = experiment: Cell viability, 2D-adherent monolayer culture, PATU-8988T; assay type: cell-based, human; settings: read-out: PATU-8988T cells 2D monolayer culture IC50, 120 h
Method in brief: as §1

PANFR0172_T3 = experiment: Patient-derived pancreatic organoid viability, PANFR0172_T3; assay type: cell-based, human; settings: read-out: PANFR0172_T3 3D organoid culture IC50
Method in brief: as §2

DCLK2 = molecular target: T1, DCLK2 (Homo sapiens, UniProt Q8N568); experiment: DCLK2 KINOMEscan binding assay
T1 sequence (Q8N568 1-766): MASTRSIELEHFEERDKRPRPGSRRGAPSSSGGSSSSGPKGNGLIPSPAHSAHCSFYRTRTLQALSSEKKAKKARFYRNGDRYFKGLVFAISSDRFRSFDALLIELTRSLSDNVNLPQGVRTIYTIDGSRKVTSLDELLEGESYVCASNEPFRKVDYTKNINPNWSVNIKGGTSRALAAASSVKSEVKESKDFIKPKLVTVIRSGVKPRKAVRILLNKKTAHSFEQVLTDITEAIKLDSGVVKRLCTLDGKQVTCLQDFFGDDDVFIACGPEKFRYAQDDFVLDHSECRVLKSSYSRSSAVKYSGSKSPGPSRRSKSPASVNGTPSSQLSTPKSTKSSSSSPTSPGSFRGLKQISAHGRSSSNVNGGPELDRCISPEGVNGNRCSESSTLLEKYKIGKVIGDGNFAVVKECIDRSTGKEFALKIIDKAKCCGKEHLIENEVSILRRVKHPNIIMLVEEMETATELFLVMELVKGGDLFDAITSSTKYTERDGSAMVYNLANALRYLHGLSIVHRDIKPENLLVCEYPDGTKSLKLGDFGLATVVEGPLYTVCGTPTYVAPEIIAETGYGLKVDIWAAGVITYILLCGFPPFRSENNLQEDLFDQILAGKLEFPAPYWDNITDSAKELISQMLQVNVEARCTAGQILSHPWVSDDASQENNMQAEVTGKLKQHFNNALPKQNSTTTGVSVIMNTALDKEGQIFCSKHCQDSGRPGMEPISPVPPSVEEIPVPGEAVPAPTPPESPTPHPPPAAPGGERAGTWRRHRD
Method in brief: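 KINOMEscan competition binding run by a contract lab. Test compound in 12-point dose response, top concentration 10 μM. Values are the mean of n = 2 biologically independent samples.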

LRRK2 = LRRK2 (Homo sapiens, UniProt Q5S007); experiment: LRRK2 ADAPTA kinase assay; assay type: biochemical; settings: LRRK2 kinase assay IC50, ADAPTA; Table 1
DCLK1 = molecular target: T2, DCLK1 (Homo sapiens, UniProt O15075); experiment: 33P-ATP DCLK1 kinase assay; assay type: biochemical; settings: DCLK1 kinase assay IC50, 33P-ATP; ATP 50 μM (Km)
T2 sequence (O15075 1-740): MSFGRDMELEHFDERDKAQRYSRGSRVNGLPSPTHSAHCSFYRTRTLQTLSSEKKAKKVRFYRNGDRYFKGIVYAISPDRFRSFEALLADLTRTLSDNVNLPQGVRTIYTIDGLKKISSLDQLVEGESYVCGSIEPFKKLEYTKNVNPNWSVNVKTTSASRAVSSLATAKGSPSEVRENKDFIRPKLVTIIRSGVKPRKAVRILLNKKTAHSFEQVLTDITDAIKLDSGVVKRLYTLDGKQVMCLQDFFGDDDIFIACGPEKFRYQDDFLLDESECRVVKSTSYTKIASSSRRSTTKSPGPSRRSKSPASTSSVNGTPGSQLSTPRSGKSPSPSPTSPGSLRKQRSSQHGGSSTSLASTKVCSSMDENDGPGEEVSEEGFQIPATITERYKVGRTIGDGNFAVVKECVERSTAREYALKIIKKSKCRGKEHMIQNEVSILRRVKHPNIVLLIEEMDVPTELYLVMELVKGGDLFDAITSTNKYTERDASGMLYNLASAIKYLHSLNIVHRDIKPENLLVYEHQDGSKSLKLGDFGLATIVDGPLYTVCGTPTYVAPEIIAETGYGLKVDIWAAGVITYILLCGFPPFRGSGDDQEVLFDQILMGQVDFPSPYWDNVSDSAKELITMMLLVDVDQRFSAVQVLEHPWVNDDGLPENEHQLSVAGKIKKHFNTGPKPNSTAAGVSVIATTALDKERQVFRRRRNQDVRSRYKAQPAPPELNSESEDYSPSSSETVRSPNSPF

[5] = molecular target: T3, DCLK1-Nluc in HCT116 cells (Homo sapiens, UniProt O15075); experiment: DCLK1 NanoBRET target engagement assay in HCT116 cells; assay type: cell-based
T3 sequence (O15075 1-729 isoform O15075-2): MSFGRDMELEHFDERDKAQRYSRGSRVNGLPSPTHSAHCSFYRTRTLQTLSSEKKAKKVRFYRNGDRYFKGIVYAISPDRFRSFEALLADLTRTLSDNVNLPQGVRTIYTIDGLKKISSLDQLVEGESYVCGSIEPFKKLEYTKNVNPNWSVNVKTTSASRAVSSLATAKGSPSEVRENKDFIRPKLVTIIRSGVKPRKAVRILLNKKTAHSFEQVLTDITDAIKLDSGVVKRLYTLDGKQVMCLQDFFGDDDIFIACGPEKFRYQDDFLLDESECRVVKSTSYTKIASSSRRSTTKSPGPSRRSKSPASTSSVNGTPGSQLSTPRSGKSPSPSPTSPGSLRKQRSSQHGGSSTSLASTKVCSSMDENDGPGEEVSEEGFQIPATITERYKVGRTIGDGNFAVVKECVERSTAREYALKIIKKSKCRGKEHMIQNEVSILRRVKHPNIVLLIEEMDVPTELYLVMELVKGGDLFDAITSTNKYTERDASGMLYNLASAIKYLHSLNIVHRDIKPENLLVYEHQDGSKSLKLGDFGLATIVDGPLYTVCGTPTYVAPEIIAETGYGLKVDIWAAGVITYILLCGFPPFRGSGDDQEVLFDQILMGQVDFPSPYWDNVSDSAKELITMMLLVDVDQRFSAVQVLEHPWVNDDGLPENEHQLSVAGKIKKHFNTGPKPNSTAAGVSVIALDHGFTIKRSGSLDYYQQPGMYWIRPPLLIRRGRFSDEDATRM

DCLK1 protein levels = DCLK1 protein levels by immunoblot in PDAC cells; assay type: cell-based, human; settings: after 48 h, PATU-8988T and PATU-8902 cells
FKBP12^F36V-KRAS^G12V = experiment: KRAS G12V degradation by immunoblot in FKBP12F36V-KRASG12V; assay type: cell-based, human; settings: KRAS^−/− cells
[6] = viability, 7 d, P.R. = partial response

Chain of LRRK2 (Q5S007 whole entry): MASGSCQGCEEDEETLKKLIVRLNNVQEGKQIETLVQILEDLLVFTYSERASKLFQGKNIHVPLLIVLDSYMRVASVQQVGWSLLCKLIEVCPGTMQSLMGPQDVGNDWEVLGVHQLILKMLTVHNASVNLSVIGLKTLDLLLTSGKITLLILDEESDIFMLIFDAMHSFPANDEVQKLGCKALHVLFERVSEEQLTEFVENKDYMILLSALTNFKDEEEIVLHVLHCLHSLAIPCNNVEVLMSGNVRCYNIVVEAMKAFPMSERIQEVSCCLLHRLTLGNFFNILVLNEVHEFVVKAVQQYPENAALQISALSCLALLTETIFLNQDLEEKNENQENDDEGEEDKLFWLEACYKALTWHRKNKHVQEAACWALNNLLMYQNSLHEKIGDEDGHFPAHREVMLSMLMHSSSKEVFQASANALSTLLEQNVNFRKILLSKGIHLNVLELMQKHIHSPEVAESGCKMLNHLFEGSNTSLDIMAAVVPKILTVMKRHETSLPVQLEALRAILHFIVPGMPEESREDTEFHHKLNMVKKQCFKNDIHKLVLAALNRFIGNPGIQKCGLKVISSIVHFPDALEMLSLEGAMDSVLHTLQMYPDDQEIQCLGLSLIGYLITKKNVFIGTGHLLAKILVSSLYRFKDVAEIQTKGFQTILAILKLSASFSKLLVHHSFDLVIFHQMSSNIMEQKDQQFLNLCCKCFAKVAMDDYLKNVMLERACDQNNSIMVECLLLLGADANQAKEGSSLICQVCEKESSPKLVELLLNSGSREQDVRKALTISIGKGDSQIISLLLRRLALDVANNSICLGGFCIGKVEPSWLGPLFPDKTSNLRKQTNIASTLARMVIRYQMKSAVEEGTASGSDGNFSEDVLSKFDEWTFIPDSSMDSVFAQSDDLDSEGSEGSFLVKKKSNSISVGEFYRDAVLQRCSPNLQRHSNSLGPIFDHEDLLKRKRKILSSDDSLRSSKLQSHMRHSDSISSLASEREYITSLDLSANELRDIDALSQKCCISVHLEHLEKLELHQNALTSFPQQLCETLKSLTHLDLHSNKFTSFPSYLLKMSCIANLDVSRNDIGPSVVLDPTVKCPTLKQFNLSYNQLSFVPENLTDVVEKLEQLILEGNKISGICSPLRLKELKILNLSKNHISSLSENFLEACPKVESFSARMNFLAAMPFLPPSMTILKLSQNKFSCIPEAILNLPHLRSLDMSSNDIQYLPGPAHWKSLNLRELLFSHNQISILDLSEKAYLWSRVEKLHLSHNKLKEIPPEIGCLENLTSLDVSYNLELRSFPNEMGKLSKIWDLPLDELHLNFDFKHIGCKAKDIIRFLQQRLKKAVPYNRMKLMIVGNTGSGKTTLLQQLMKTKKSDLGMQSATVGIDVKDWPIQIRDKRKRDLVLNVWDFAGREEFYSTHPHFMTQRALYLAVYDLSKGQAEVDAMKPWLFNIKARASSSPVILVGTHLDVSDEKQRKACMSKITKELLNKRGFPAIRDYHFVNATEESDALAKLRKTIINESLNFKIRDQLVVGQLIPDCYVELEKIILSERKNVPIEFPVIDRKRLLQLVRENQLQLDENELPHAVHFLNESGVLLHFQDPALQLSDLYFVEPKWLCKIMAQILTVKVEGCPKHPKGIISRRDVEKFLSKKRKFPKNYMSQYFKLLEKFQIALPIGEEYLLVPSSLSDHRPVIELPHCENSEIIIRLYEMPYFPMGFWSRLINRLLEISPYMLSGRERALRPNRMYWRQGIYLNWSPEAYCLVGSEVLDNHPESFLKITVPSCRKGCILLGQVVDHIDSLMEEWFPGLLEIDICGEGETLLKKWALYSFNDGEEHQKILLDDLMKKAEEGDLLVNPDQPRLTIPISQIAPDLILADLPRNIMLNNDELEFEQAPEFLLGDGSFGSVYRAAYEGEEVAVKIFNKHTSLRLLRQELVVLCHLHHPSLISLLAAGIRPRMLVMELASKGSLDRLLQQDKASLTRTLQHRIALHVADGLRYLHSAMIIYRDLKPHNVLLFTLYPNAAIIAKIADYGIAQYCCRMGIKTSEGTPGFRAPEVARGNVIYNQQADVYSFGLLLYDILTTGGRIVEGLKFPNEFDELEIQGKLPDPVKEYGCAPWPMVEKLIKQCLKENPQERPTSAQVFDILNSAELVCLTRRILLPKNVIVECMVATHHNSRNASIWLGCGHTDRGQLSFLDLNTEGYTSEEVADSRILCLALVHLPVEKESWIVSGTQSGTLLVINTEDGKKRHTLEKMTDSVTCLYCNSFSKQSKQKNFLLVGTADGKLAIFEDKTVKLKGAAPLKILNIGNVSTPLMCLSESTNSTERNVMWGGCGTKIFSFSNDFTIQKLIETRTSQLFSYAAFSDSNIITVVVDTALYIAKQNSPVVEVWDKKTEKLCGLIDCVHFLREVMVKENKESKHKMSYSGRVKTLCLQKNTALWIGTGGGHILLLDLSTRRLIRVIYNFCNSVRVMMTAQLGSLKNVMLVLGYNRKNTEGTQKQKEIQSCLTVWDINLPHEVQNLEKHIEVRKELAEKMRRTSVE

Compound: Cc1sc2c(c1C)C(c1ccc(Cl)cc1)=N[C@@H](CC(=O)OC(C)(C)C)c1nnc(C)n1-2 [JQ1]
IC50 (PATU-8902 cells [1]; cell viability, 120 h, P.R. = partial response): > 1000 nM | IC50 (PANFR0172_T4; [6]): > 1 µM | IC50 (PANFR0172_T2; [6]): > 1000 nM | IC50 (PATU-8988T cells [2]; cell viability): 111 nM | IC50 (PATU-8902 cells [3]; cell viability, 120 h): 1810 nM | IC50 (PANFR0029_T2; viability, 7 d, DCLK1-negative organoids): 363 nM | IC50 (PATU-8988T cells [4]; cell viability, P.R. = partial response): 67.4 nM | IC50 (PANFR0172_T3; [6]): > 1000 nM

IC50 (DCLK2): 9.9 nM | IC50 (LRRK2): 4.1 nM | IC50 (DCLK1): 55 nM | IC50 [5]: 400 nM
Compound: COc1cc(C(=O)N2CCC(N3CCN(C)CC3)CC2)ccc1Nc1ncc2c(n1)N(C)c1ccccc1C(=O)N2C [LRRK2-IN-1]
IC50 (PATU-8902 cells [1]; Homo sapiens, PaTu 8902, 120 h): > 1000 nM | IC50 (PANFR0172_T4; Homo sapiens, 168 h): > 20 µM | IC50 (PANFR0172_T2; Homo sapiens, 168 h): 1340 nM | IC50 (PATU-8988T cells [2]; Homo sapiens, PaTu 8988t): 1870 nM | IC50 (PATU-8902 cells [3]; Homo sapiens, PaTu 8902, 120 h): > 20000 nM | IC50 (PATU-8988T cells [4]; Homo sapiens, PaTu 8988t): 1150 nM | IC50 (PANFR0172_T3; Homo sapiens, 168 h): 1500 nM

Compound: CC(=O)Nc1cccc(-n2c(=O)n(C3CC3)c(=O)c3c(Nc4ccc(I)cc4F)n(C)c(=O)c(C)c32)c1 [Trametinib]
IC50 (PATU-8902 cells [1]; Homo sapiens, PaTu 8902, 120 h): < 0.63 nM | IC50 (PANFR0172_T4; Homo sapiens, 168 h): > 20 µM | IC50 (PANFR0172_T2; Homo sapiens, 168 h): 791 nM | IC50 (PATU-8988T cells [2]; Homo sapiens, PaTu 8988t): 1 nM | effect on DCLK1 protein levels (DCLK1 protein levels): diminished DCLK1 protein levels | IC50 (PATU-8902 cells [3]; Homo sapiens, PaTu 8902, 120 h): 4.89 nM | IC50 (PANFR0029_T2; Homo sapiens, 168 h): 185 nM | IC50 (PATU-8988T cells [4]; Homo sapiens, PaTu 8988t): 60 nM | IC50 (PANFR0172_T3; Homo sapiens, 168 h): 1180 nM

Compound: CC[C@H](C(=O)N1CCCC[C@H]1C(=O)O[C@H](CCc1ccc(OC)c(OC)c1)c1ccccc1OCC(=O)NCCCCCCOc1cccc2c1C(=O)N(C1CCC(=O)NC1=O)C2=O)c1cc(OC)c(OC)c(OC)c1 (some centres unmarked) [dTAG-13]
time to initiation of KRAS^G12V degradation (FKBP12^F36V-KRAS^G12V): ≤ 1 h
